Measurements from ChEMBL document CHEMBL3244146, “Pyranenamines: a new series of antiallergic compounds” (1979).

Experiments:
Rattus norvegicus [1] = assay: Antiallergic activity in po dosed rat assessed as inhibition of egg albumin-induced passive cutaneous anaphylaxis treated for 15 mins followed by egg albumin-challenge measured after 30 mins; format: functional; details: read-out: ID50 (the source's name)
Procedure, shortened: (§1)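 Oral PCA in rats: intradermal antiserum at four back sites (dose giving ~12×12 mm wheal), compound po 48 h later, 15 min before iv challenge with 0.5 mL saline containing 5 mg Evans blue plus 5 mg egg albumin; skin bluing read 30 min after challenge on two axes per wheal; six rats per dose versus ≥6 vehicle controls; percent inhibition from mean wheal size, one-sided t test.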

Rattus norvegicus [2] = assay: Antiallergic activity in iv dosed rat assessed as inhibition of egg albumin-induced passive cutaneous anaphylaxis treated for 30 secs followed by egg albumin-challenge measured after 30 mins; format: functional; details: 0.5 h, read-out: ID50 (the source's name)
Lung [3] = assay: Antiallergic activity in passively sensitized albino rat lungs assessed as inhibition of antigen-induced histamine release at 1 x 10^-7 M by fluorometric analysis relative to control; format: functional
Procedure, shortened: (§2)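 Fragmented lung from adult male Charles River albino rats, passively sensitized, then antigen-challenged with compound present; released histamine measured fluorometrically; inhibition reported relative to control, with replicate count given as number of separate lung preparations.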

Lung [4] = assay: Antiallergic activity in passively sensitized albino rat lungs assessed as inhibition of antigen-induced histamine release at 1 x 10^-6 M by fluorometric analysis relative to control; format: functional; procedure, shortened: as §2
Rattus norvegicus [5] = assay: Antiallergic activity in rat assessed as inhibition of egg albumin-induced passive cutaneous anaphylaxis at 25 mg/kg, po treated for 15 mins followed by egg albumin-challenge measured after 30 mins relative to control; format: functional; procedure, shortened: as §1
Rattus norvegicus [6] = assay: Antiallergic activity in rat assessed as inhibition of egg albumin-induced passive cutaneous anaphylaxis at 3.4 mg/kg, iv treated for 30 secs followed by egg albumin-challenge measured after 30 mins relative to control; format: functional; details: 0.5 h
Rattus norvegicus [7] = assay: Antiallergic activity in rat assessed as inhibition of egg albumin-induced passive cutaneous anaphylaxis at 50 mg/kg, po treated for 15 mins followed by egg albumin-challenge measured after 30 mins relative to control; format: functional; procedure, shortened: as §1
Rattus norvegicus [8] = assay: Antiallergic activity in rat assessed as inhibition of egg albumin-induced passive cutaneous anaphylaxis at 0.5 mg/kg, iv treated for 30 secs followed by egg albumin-challenge measured after 30 mins relative to control; format: functional; details: 0.5 h
Lung [9] = assay: Antiallergic activity in passively sensitized albino rat lungs assessed as inhibition of antigen-induced histamine release at 1 x 10^-5 M by fluorometric analysis relative to control; format: functional; procedure, shortened: as §2
[10] = Antiallergic activity in passively sensitized rhesus monkey lungs assessed as inhibition of antigen-induced histamine release at 1 x 10^-5 M by fluorometric analysis relative to control; format: functional, Macaca mulatta, Lung
Procedure, shortened: (§3)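 Passively sensitized fragmented lung from a young adult male rhesus monkey, challenged with IgE-antihuman IgE; histamine release measured fluorometrically and SRS-A estimated by guinea pig ileum bioassay; inhibition relative to control; replicates given as number of separate lung preparations.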

[11] = Antiallergic activity in passively sensitized rhesus monkey lungs assessed as inhibition of antigen-induced slow reacting substance of anaphylaxis release at 1 x 10^-6 M relative to control; format: functional, Macaca mulatta, Lung; procedure, shortened: as §3
[12] = Antiallergic activity in passively sensitized rhesus monkey lungs assessed as inhibition of antigen-induced slow reacting substance of anaphylaxis release at 1 x 10^-5 M relative to control; format: functional, Macaca mulatta, Lung; procedure, shortened: as §3
Lung [13] = assay: Antiallergic activity in passively sensitized albino rat lungs assessed as inhibition of antigen-induced histamine release at 1 x 10^-8 M by fluorometric analysis relative to control; format: functional; procedure, shortened: as §2
[14] = Antiallergic activity in passively sensitized rhesus monkey lungs assessed as inhibition of antigen-induced histamine release by fluorometric analysis; format: functional, Macaca mulatta, Lung; procedure, shortened: as §3
[15] = Antiallergic activity in passively sensitized rhesus monkey lungs assessed as inhibition of antigen-induced histamine release at 5 x 10^-5 M by fluorometric analysis relative to control; format: functional, Macaca mulatta, Lung; procedure, shortened: as §3
[16] = Antiallergic activity in passively sensitized rhesus monkey lungs assessed as inhibition of antigen-induced histamine release at 1 x 10^-6 M by fluorometric analysis relative to control; format: functional, Macaca mulatta, Lung; procedure, shortened: as §3
[17] = Antiallergic activity in passively sensitized rhesus monkey lungs assessed as inhibition of antigen-induced slow reacting substance of anaphylaxis release at 1 x 10^-4 M relative to control; format: functional, Macaca mulatta, Lung; procedure, shortened: as §3
[18] = Antiallergic activity in passively sensitized rhesus monkey lungs assessed as inhibition of antigen-induced slow reacting substance of anaphylaxis release at 5 x 10^-5 M relative to control; format: functional, Macaca mulatta, Lung; procedure, shortened: as §3
Rattus norvegicus [19] = assay: Ratio of antiallergic activity in iv dosed rat to antiallergic activity in po dosed rat; format: functional
Rattus norvegicus [20] = assay: Antiallergic activity in rat assessed as inhibition of egg albumin-induced passive cutaneous anaphylaxis at 0.7 mg/kg, iv treated for 30 secs followed by egg albumin-challenge measured after 30 mins relative to control; format: functional; details: 0.5 h
[21] = Antiallergic activity in passively sensitized rhesus monkey lungs assessed as inhibition of antigen-induced histamine release at 1 x 10^-4 M by fluorometric analysis relative to control; format: functional, Macaca mulatta, Lung; procedure, shortened: as §3
[22] = Antiallergic activity in passively sensitized rhesus monkey lungs assessed as inhibition of antigen-induced slow reacting substance of anaphylaxis release; format: functional, Macaca mulatta, Lung; procedure, shortened: as §3
Rattus norvegicus [23] = assay: Antiallergic activity in rat assessed as inhibition of egg albumin-induced passive cutaneous anaphylaxis at 0.25 mg/kg, iv treated for 30 secs followed by egg albumin-challenge measured after 30 mins relative to control; format: functional; details: 0.5 h
[24] = Antiallergic activity in passively sensitized rhesus monkey lungs assessed as inhibition of antigen-induced histamine release at 2.7 x 10^-4 M by fluorometric analysis relative to control; format: functional, Macaca mulatta, Lung; procedure, shortened: as §3
[25] = Antiallergic activity in passively sensitized rhesus monkey lungs assessed as inhibition of antigen-induced slow reacting substance of anaphylaxis release at 5.3 x 10^-5 M relative to control; format: functional, Macaca mulatta, Lung; procedure, shortened: as §3
[26] = Antiallergic activity in passively sensitized rhesus monkey lungs assessed as inhibition of antigen-induced histamine release at 5.3 x 10^-5 M by fluorometric analysis relative to control; format: functional, Macaca mulatta, Lung; procedure, shortened: as §3
Lung [27] = assay: Antiallergic activity in passively sensitized albino rat lungs assessed as inhibition of antigen-induced histamine release at 2.7 x 10^-4 M by fluorometric analysis relative to control; format: functional; procedure, shortened: as §2
Lung [28] = assay: Antiallergic activity in passively sensitized albino rat lungs assessed as inhibition of antigen-induced histamine release at 1.3 x 10^-3 M by fluorometric analysis relative to control; format: functional; procedure, shortened: as §2
[29] = Antiallergic activity in passively sensitized rhesus monkey lungs assessed as inhibition of antigen-induced histamine release at 1.3 x 10^-3 M by fluorometric analysis relative to control; format: functional, Macaca mulatta, Lung; procedure, shortened: as §3
[30] = Antiallergic activity in passively sensitized rhesus monkey lungs assessed as inhibition of antigen-induced slow reacting substance of anaphylaxis release at 2.7 x 10^-4 M relative to control; format: functional, Macaca mulatta, Lung; procedure, shortened: as §3
Lung [31] = assay: Antiallergic activity in passively sensitized albino rat lungs assessed as inhibition of antigen-induced histamine release at 5.3 x 10^-5 M by fluorometric analysis relative to control; format: functional; procedure, shortened: as §2
[32] = Antiallergic activity in passively sensitized rhesus monkey lungs assessed as inhibition of antigen-induced slow reacting substance of anaphylaxis release at 1.3 x 10^-3 M relative to control; format: functional, Macaca mulatta, Lung; procedure, shortened: as §3

CC(=O)C1=C(O)/C(=C(\C)Nc2ccc(O)c(NC(=O)C(C)C)c2)C(=O)OC1=O
ED50 (Rattus norvegicus [1]): 3.3 mg/kg | ED50 (Rattus norvegicus [2]): 0.2 mg/kg | inhibition (INH) (Lung [3]): 81% | inhibition (INH) (Lung [4]): 78%

CC(=O)C1=C(O)/C(=C(\C)Nc2ccc(N)c(O)c2)C(=O)OC1=O
inhibition in vivo at 25 mg/kg (Rattus norvegicus [5]): 40% | inhibition in vivo at 3.4 mg/kg (Rattus norvegicus [6]): 50%

CC(=O)Nc1cc(NC(C)=O)cc(N/C(C)=C2\C(=O)OC(=O)C(C(C)=O)=C2O)c1
inhibition in vivo at 50 mg/kg (Rattus norvegicus [7]): -1% | ED50 (Rattus norvegicus [2]): 0.01 mg/kg

CC(=O)C1=C(O)/C(=C(\C)Nc2ccc(NC(=O)C(C)C)cc2)C(=O)OC1=O
inhibition in vivo at 25 mg/kg (Rattus norvegicus [5]): 4% | inhibition in vivo at 0.5 mg/kg (Rattus norvegicus [8]): 64% | inhibition (INH) (Lung [4]): 60% | inhibition (INH) (Lung [9]): 92%

CC(=O)C1=C(O)/C(=C(\C)Nc2ccc(O)c(N)c2)C(=O)OC1=O.Cl
inhibition (INH) [10]: 22% | inhibition (INH) [11]: -24% | ED50 (Rattus norvegicus [1]): 0.8 mg/kg | inhibition (INH) [12]: 1% | inhibition (INH) (Lung [13]): 26% | ID30 [14]: 1.3 ×10⁻⁵ M | inhibition (INH) [15]: 49% | inhibition (INH) [16]: 4% | inhibition (INH) [17]: 56% | inhibition (INH) [18]: 40% | Ratio (Rattus norvegicus [19]): 1 | inhibition in vivo at 0.7 mg/kg (Rattus norvegicus [20]): 50% | inhibition (INH) [21]: 66% | inhibition (INH) (Lung [3]): 42% | inhibition (INH) (Lung [4]): 61% | inhibition (INH) (Lung [9]): 47% | ID30 [22]: 3.3 ×10⁻⁵ M

CCC(=O)Nc1cc(N/C(C)=C2\C(=O)OC(=O)C(C(C)=O)=C2O)ccc1O
ED50 (Rattus norvegicus [1]): 0.6 mg/kg | inhibition (INH) (Lung [13]): 41% | ED50 (Rattus norvegicus [2]): 0.4 mg/kg | inhibition (INH) (Lung [3]): 70% | inhibition (INH) (Lung [4]): 66% | inhibition (INH) (Lung [9]): 65%

CC(=O)Nc1cccc(N/C(C)=C2\C(=O)OC(=O)C(C(C)=O)=C2O)c1
inhibition in vivo at 25 mg/kg (Rattus norvegicus [5]): 53% | inhibition in vivo at 0.25 mg/kg (Rattus norvegicus [23]): 65%

O=C([O-])c1cc(=O)c2c(OCC(O)COc3cccc4oc(C(=O)[O-])cc(=O)c34)cccc2o1.[Na+].[Na+] [CROMOLYN SODIUM]
inhibition (INH) [24]: 37% | inhibition (INH) [25]: 24% | inhibition (INH) [26]: 11% | ED50 (Rattus norvegicus [2]): 0.9 mg/kg | inhibition (INH) (Lung [27]): 47% | inhibition (INH) (Lung [28]): 56% | inhibition (INH) [29]: 54% | inhibition (INH) [30]: 36% | inhibition (INH) (Lung [31]): 32% | inhibition (INH) [32]: 27%
